From ChEMBL document CHEMBL1129974, “Discovery of HIV-1 integrase inhibitors by pharmacophore searching” (J Med Chem, 1997)

Each compound was assayed against T1, Human immunodeficiency virus type 1 integrase (Human immunodeficiency virus 1, UniProt Q7ZJM1) (assay: Inhibitory concentration against purified recombinant integrase by strand transfer in vitro assay (experiment 1)).
Outline: (§1)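 Recombinant wild-type HIV-1 integrase, final 200 nM, preincubated with inhibitor for 30 min at 30 °C. Buffer: 50 mM NaCl, HEPES/MOPS, 7.5 mM MnCl2 when specified, 10% DMSO, 10% glycerol, BSA, 2-mercaptoethanol. Then 20 nM 5′-32P-labeled 21-mer U5 LTR duplex (AE117/AE118) added for 60 min. Products separated on denaturing 20% urea gel and quantified by phosphorimager. 3′-processing (19-mer) and strand transfer products read in one reaction. IC50 read from plot of concentration vs percent inhibition, several concentrations.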

T1 sequence (Q7ZJM1 whole entry): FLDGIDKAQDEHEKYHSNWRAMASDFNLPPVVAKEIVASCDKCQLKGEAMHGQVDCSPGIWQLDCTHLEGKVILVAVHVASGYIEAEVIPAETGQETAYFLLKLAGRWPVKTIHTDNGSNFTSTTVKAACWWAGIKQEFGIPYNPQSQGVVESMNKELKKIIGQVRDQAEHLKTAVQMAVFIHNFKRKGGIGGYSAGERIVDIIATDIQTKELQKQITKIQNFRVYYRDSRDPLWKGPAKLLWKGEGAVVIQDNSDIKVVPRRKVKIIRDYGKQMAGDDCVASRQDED

SMILES | IC50 [µM]
COc1cc2oc(-c3ccc(O)cc3)cc(=O)c2c(O)c1C1OC(CO)C(O)C(O)C1O (stereo not drawn) | 134
CCC/C=C/C=C/[C@@H]1C[C@@H](O)[C@@H](O)C(=O)[C@H]1CO | 268
O=C(NO)/C(CC(=O)c1ccc(O)cc1O)=N\O | 16.5
O=C(CCCCC(=O)c1ccc(O)cc1O)OCCO | 185
COc1cc(N)ccc1C(=O)NC(CCC(=O)O)C(=O)O (stereo not drawn) | 203
C[C@H]1C(=O)c2c(cc(O)c(C3OC(CO)C(O)C(O)C3O)c2O)OC1c1ccc(O)c(O)c1 (stereo partly drawn) | 103
O=C(CC(O)(c1ccccc1)c1ccc(Cl)cc1)NC(=O)c1ccccc1O (stereo not drawn) | 101

These compounds were tested against T1, Human immunodeficiency virus type 1 integrase (assay: Inhibitory concentration against purified recombinant integrase by strand transfer in vitro assay (experiment 2)).
Outline: as §1

SMILES | IC50 [µM]
COc1cc2oc(-c3ccc(O)cc3)cc(=O)c2c(O)c1C1OC(CO)C(O)C(O)C1O (stereo not drawn) | 143
CCC/C=C/C=C/[C@@H]1C[C@@H](O)[C@@H](O)C(=O)[C@H]1CO | 135
O=C(NO)/C(CC(=O)c1ccc(O)cc1O)=N\O | 35.8
O=C(CCCCC(=O)c1ccc(O)cc1O)OCCO | 233
COc1cc(N)ccc1C(=O)NC(CCC(=O)O)C(=O)O (stereo not drawn) | 271
C[C@H]1C(=O)c2c(cc(O)c(C3OC(CO)C(O)C(O)C3O)c2O)OC1c1ccc(O)c(O)c1 (stereo partly drawn) | 47.6
O=C(CC(O)(c1ccccc1)c1ccc(Cl)cc1)NC(=O)c1ccccc1O (stereo not drawn) | 142

Each compound was assayed against T1, Human immunodeficiency virus type 1 integrase (assay: Inhibitory concentration against purified recombinant integrase by strand transferrin vitro assay).
Outline: as §1

SMILES | IC50 [µM]
O=C(N/N=C/c1ccc(O)cc1O)N/N=C/c1ccc(O)cc1O | 20.6

What follows are compounds tested against T1, Human immunodeficiency virus type 1 integrase (assay: Inhibitory concentration against purified recombinant integrase by 3'-processing in 3D search).

SMILES | IC50 [µM]
O=C(NCO)NCOCn1c(=O)n(CO)c(=O)n(CO)c1=O | 5.29
O=C(NNC(=O)c1ccccc1O)c1ccccc1O.O=C(NNCC(O)COc1ccccc1)c1ccccc1O (stereo not drawn) | 1.04
O=C(N/N=C/c1ccc(O)cc1O)N/N=C/c1ccc(O)cc1O | 26.3

The compounds below were run against T1, Human immunodeficiency virus type 1 integrase (assay: Inhibitory concentration against purified recombinant integrase by 3'-processing in 3D search (experiment 1)).
Outline: as §1

SMILES | IC50 [µM]
COc1cc2oc(-c3ccc(O)cc3)cc(=O)c2c(O)c1C1OC(CO)C(O)C(O)C1O (stereo not drawn) | 224
CCC/C=C/C=C/[C@@H]1C[C@@H](O)[C@@H](O)C(=O)[C@H]1CO | 350
O=C(NO)/C(CC(=O)c1ccc(O)cc1O)=N\O | 29.9
O=C(CCCCC(=O)c1ccc(O)cc1O)OCCO | 294
COc1cc(N)ccc1C(=O)NC(CCC(=O)O)C(=O)O (stereo not drawn) | 230
C[C@H]1C(=O)c2c(cc(O)c(C3OC(CO)C(O)C(O)C3O)c2O)OC1c1ccc(O)c(O)c1 (stereo partly drawn) | 177
O=C(CC(O)(c1ccccc1)c1ccc(Cl)cc1)NC(=O)c1ccccc1O (stereo not drawn) | 182

These compounds were tested against T1, Human immunodeficiency virus type 1 integrase (assay: Inhibitory concentration against purified recombinant integrase by 3'-processing in 3D search (experiment 2)).
Outline: as §1

SMILES | IC50 [µM]
COc1cc2oc(-c3ccc(O)cc3)cc(=O)c2c(O)c1C1OC(CO)C(O)C(O)C1O (stereo not drawn) | 291
CCC/C=C/C=C/[C@@H]1C[C@@H](O)[C@@H](O)C(=O)[C@H]1CO | 291
O=C(NO)/C(CC(=O)c1ccc(O)cc1O)=N\O | 70.8
O=C(CCCCC(=O)c1ccc(O)cc1O)OCCO | 368
COc1cc(N)ccc1C(=O)NC(CCC(=O)O)C(=O)O (stereo not drawn) | 270
C[C@H]1C(=O)c2c(cc(O)c(C3OC(CO)C(O)C(O)C3O)c2O)OC1c1ccc(O)c(O)c1 (stereo partly drawn) | 125
O=C(CC(O)(c1ccccc1)c1ccc(Cl)cc1)NC(=O)c1ccccc1O (stereo not drawn) | 237

These compounds were tested against T1, Human immunodeficiency virus type 1 integrase (assay: Inhibitory concentration against purified recombinant integrase by 3'-processing in vitro assay).

SMILES | IC50 [µM]
O=C(NCO)NCOCn1c(=O)n(CO)c(=O)n(CO)c1=O | 5.3
O=C(NNC(=O)c1ccccc1O)c1ccccc1O.O=C(NNCC(O)COc1ccccc1)c1ccccc1O (stereo not drawn) | 2
O=C1Oc2ccccc2C(O)C1C(c1ccccc1)C1C(=O)Oc2ccccc2C1O (stereo not drawn) | 43.4
O=C(N/N=C/c1ccc(O)cc1O)N/N=C/c1ccc(O)cc1O | 26

What follows are compounds tested against T1, Human immunodeficiency virus type 1 integrase (assay: Inhibitory concentration against purified recombinant integrase by 3'-processing in vitro assay (experiment 2)).
Outline: as §1

SMILES | IC50 [µM]
COc1cc2oc(-c3ccc(O)cc3)cc(=O)c2c(O)c1C1OC(CO)C(O)C(O)C1O (stereo not drawn) | 291
CCC/C=C/C=C/[C@@H]1C[C@@H](O)[C@@H](O)C(=O)[C@H]1CO | 289
O=C(NO)/C(CC(=O)c1ccc(O)cc1O)=N\O | 71.3
O=C(CCCCC(=O)c1ccc(O)cc1O)OCCO | 367
COc1cc(N)ccc1C(=O)NC(CCC(=O)O)C(=O)O (stereo not drawn) | 271
C[C@H]1C(=O)c2c(cc(O)c(C3OC(CO)C(O)C(O)C3O)c2O)OC1c1ccc(O)c(O)c1 (stereo partly drawn) | 124
O=C(CC(O)(c1ccccc1)c1ccc(Cl)cc1)NC(=O)c1ccccc1O (stereo not drawn) | 238

What follows are compounds tested against T1, Human immunodeficiency virus type 1 integrase (assay: (§2) Inhibitory concentration against purified recombinant integrase by strand transfer 3D search).

SMILES | IC50 [µM]
O=C(NCO)NCOCn1c(=O)n(CO)c(=O)n(CO)c1=O | 4.98
O=C(NNC(=O)c1ccccc1O)c1ccccc1O.O=C(NNCC(O)COc1ccccc1)c1ccccc1O (stereo not drawn) | 0.801

Each compound was assayed against T1, Human immunodeficiency virus type 1 integrase (assay: Inhibitory concentration against purified recombinant integrase by strand transfer 3D search (experiment 1)).
Outline: as §1

SMILES | IC50 [µM]
COc1cc2oc(-c3ccc(O)cc3)cc(=O)c2c(O)c1C1OC(CO)C(O)C(O)C1O (stereo not drawn) | 134
CCC/C=C/C=C/[C@@H]1C[C@@H](O)[C@@H](O)C(=O)[C@H]1CO | 267
O=C(NO)/C(CC(=O)c1ccc(O)cc1O)=N\O | 16.5
O=C(CCCCC(=O)c1ccc(O)cc1O)OCCO | 184
COc1cc(N)ccc1C(=O)NC(CCC(=O)O)C(=O)O (stereo not drawn) | 203
C[C@H]1C(=O)c2c(cc(O)c(C3OC(CO)C(O)C(O)C3O)c2O)OC1c1ccc(O)c(O)c1 (stereo partly drawn) | 103
O=C(CC(O)(c1ccccc1)c1ccc(Cl)cc1)NC(=O)c1ccccc1O (stereo not drawn) | 101

What follows are compounds tested against T1, Human immunodeficiency virus type 1 integrase (assay: Inhibitory concentration against purified recombinant integrase by strand transfer 3D search (experiment 2)).
Outline: as §1

SMILES | IC50 [µM]
COc1cc2oc(-c3ccc(O)cc3)cc(=O)c2c(O)c1C1OC(CO)C(O)C(O)C1O (stereo not drawn) | 143
CCC/C=C/C=C/[C@@H]1C[C@@H](O)[C@@H](O)C(=O)[C@H]1CO | 134
O=C(NO)/C(CC(=O)c1ccc(O)cc1O)=N\O | 35.8
O=C(CCCCC(=O)c1ccc(O)cc1O)OCCO | 234
COc1cc(N)ccc1C(=O)NC(CCC(=O)O)C(=O)O (stereo not drawn) | 270
C[C@H]1C(=O)c2c(cc(O)c(C3OC(CO)C(O)C(O)C3O)c2O)OC1c1ccc(O)c(O)c1 (stereo partly drawn) | 47.4
O=C(CC(O)(c1ccccc1)c1ccc(Cl)cc1)NC(=O)c1ccccc1O (stereo not drawn) | 141

What follows are compounds tested against T1, Human immunodeficiency virus type 1 integrase (assay: Inhibitory concentration against purified recombinant integrase by strand transfer in vitro assay).

SMILES | IC50 [µM]
O=C(NCO)NCOCn1c(=O)n(CO)c(=O)n(CO)c1=O | 5
O=C(NNC(=O)c1ccccc1O)c1ccccc1O.O=C(NNCC(O)COc1ccccc1)c1ccccc1O (stereo not drawn) | 1.5
O=C1Oc2ccccc2C(O)C1C(c1ccccc1)C1C(=O)Oc2ccccc2C1O (stereo not drawn) | 38.8

The compounds below were run against Human immunodeficiency virus type 1 integrase (Human immunodeficiency virus 1) (UniProt Q7ZJM1) (assay: Percentage inhibition was obtained by performing in vitro assay on purified recombinant integrase by 3''-processing method at 100 micro g/mL (experiment 1)).
Chain of Human immunodeficiency virus type 1 integrase (Human immunodeficiency virus 1) (Q7ZJM1 as listed by the source): as the sequence (Q7ZJM1 whole entry) above
Outline: (§3)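 Single concentration of 100 µg/mL tested. Recombinant HIV-1 integrase (200 nM final) preincubated with compound for 30 min at 30 °C in Mn2+/DMSO buffer, then reacted for 60 min with 20 nM 5′-32P-labeled 21-mer LTR duplex. Gel and phosphorimager quantitation of 19-mer 3′-processing and strand transfer products. %I = 100×[1−(D−C)/(N−C)], relative to DNA-alone and DNA+integrase controls.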

SMILES | inhibition [%]
O=C(CC(=O)Nc1ccccc1O)Nc1ccccc1O | 23.1
COc1cc2oc(-c3ccc(O)cc3)cc(=O)c2c(O)c1C1OC(CO)C(O)C(O)C1O (stereo not drawn) | 62.7

These compounds were tested against Human immunodeficiency virus type 1 integrase (Human immunodeficiency virus 1) (UniProt Q7ZJM1) (assay: Percentage inhibition was obtained by performing in vitro assay on purified recombinant integrase by 3''-processing method at 100 micro g/mL (experiment 2)).
Outline: as §3

SMILES | inhibition [%]
O=C(CC(=O)Nc1ccccc1O)Nc1ccccc1O | 17.6
COc1cc2oc(-c3ccc(O)cc3)cc(=O)c2c(O)c1C1OC(CO)C(O)C(O)C1O (stereo not drawn) | 43.4

The compounds below were run against Human immunodeficiency virus type 1 integrase (Human immunodeficiency virus 1) (UniProt Q7ZJM1) (assay: Percentage inhibition was obtained by performing in vitro assay on purified recombinant integrase by strand transfer method at 100 micro g/mL (experiment 1)).
Outline: as §3

SMILES | inhibition [%]
O=C(CC(=O)Nc1ccccc1O)Nc1ccccc1O | 57.2
COc1cc2oc(-c3ccc(O)cc3)cc(=O)c2c(O)c1C1OC(CO)C(O)C(O)C1O (stereo not drawn) | 92.2

What follows are compounds tested against Human immunodeficiency virus type 1 integrase (Human immunodeficiency virus 1) (UniProt Q7ZJM1) (assay: Percentage inhibition was obtained by performing in vitro assay on purified recombinant integrase by strand transfer method at 100 micro g/mL (experiment 2)).
Outline: as §3

SMILES | inhibition [%]
O=C(CC(=O)Nc1ccccc1O)Nc1ccccc1O | 37
COc1cc2oc(-c3ccc(O)cc3)cc(=O)c2c(O)c1C1OC(CO)C(O)C(O)C1O (stereo not drawn) | 66.8

What follows are compounds tested against T1, Human immunodeficiency virus type 1 integrase (assay: as §2).
Outline: as §1

SMILES | IC50 [µM]
O=C(N/N=C/c1ccc(O)cc1O)N/N=C/c1ccc(O)cc1O | 20.6

The compounds below were run against T1, Human immunodeficiency virus type 1 integrase (assay: Inhibitory concentration against purified recombinant integrase by 3'-processing in vitro assay (experiment 1)).
Outline: as §1

SMILES | IC50 [µM]
COc1cc2oc(-c3ccc(O)cc3)cc(=O)c2c(O)c1C1OC(CO)C(O)C(O)C1O (stereo not drawn) | 224
CCC/C=C/C=C/[C@@H]1C[C@@H](O)[C@@H](O)C(=O)[C@H]1CO | 350
O=C(NO)/C(CC(=O)c1ccc(O)cc1O)=N\O | 29.9
O=C(CCCCC(=O)c1ccc(O)cc1O)OCCO | 294
COc1cc(N)ccc1C(=O)NC(CCC(=O)O)C(=O)O (stereo not drawn) | 228
C[C@H]1C(=O)c2c(cc(O)c(C3OC(CO)C(O)C(O)C3O)c2O)OC1c1ccc(O)c(O)c1 (stereo partly drawn) | 177
O=C(CC(O)(c1ccccc1)c1ccc(Cl)cc1)NC(=O)c1ccccc1O (stereo not drawn) | 182
